Test results as given in PMC5028085 (Drug Design, Development and Therapy, 2016).
Structures can show the parent of a compound that is named as a salt. Where two headings read alike, the source gives them in different places. Marks after values point to notes of the source that are not given here.

Legend:
[1] = high solubility and permeability profile; cited from earlier work
[2] = Metabolic stability in pooled human liver microsomes for CLint; type: in vitro ADME; conditions: for microsomal CLint at 400 nM: human, pooled human liver microsomes
Procedure, shortened: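 Preincubated 5 min at 37°C, then incubated with 400 nM substrate up to 60–90 min. Run in duplicate, analysed by LC-MS/MS as % remaining vs time 0. t1/2 from initial log-linear slope; CLint = (0.693/t1/2)×(incubation volume/microsomal protein).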

[3] = target: P-gp (Homo sapiens, UniProt P08183); type: cell-based; conditions: for Permeability Papp,AB of loperamide / Permeability Papp,BA of loperamide / Inhibition (%): MDCK-II-P-gp; for Permeability Papp,AB of loperamide / Permeability Papp,BA of loperamide: loperamide 10 μM, mean ± SD (n=3); for Inhibition (%): loperamide transport
[4] = cited from earlier work
[5] = PBPK input parameters predicted, defaulted, optimized or assumed in Simcyp; design: species or system human; conditions: Assumed from Reference 21
[6] = Metabolic stability of sarpogrelate in human blood; type: in vitro ADME; conditions: sarpogrelate 400 nM, 60-minute incubation; data not shown
[7] = Observed clinical pharmacokinetics after oral sarpogrelate hydrochloride; type: in vivo, human
[8] = MTT cytotoxicity assay in MDCK-II-P-gp cells; type: cell-based, canine; conditions: dog
[9] = Metabolic stability of sarpogrelate in human intestinal microsomes; type: in vitro ADME; conditions: sarpogrelate 400 nM, 60-minute incubation; data not shown
[10] = MTT cytotoxicity assay in MDCK-II-BCRP cells; type: cell-based, canine; conditions: dog
[11] = target: T1, BCRP (Homo sapiens, UniProt Q9UNQ0); type: cell-based; conditions: for inhibition of BCRP-mediated prazosin transport: all tested concentrations up to 10 μM; for Permeability Papp,AB of prazosin / Permeability Papp,BA of prazosin / Inhibition (%): MDCK-II-BCRP; for Permeability Papp,AB of prazosin / Permeability Papp,BA of prazosin: prazosin 10 μM, mean ± SD (n=3); for Inhibition (%): prazosin transport
T1 sequence (Q9UNQ0 1-655): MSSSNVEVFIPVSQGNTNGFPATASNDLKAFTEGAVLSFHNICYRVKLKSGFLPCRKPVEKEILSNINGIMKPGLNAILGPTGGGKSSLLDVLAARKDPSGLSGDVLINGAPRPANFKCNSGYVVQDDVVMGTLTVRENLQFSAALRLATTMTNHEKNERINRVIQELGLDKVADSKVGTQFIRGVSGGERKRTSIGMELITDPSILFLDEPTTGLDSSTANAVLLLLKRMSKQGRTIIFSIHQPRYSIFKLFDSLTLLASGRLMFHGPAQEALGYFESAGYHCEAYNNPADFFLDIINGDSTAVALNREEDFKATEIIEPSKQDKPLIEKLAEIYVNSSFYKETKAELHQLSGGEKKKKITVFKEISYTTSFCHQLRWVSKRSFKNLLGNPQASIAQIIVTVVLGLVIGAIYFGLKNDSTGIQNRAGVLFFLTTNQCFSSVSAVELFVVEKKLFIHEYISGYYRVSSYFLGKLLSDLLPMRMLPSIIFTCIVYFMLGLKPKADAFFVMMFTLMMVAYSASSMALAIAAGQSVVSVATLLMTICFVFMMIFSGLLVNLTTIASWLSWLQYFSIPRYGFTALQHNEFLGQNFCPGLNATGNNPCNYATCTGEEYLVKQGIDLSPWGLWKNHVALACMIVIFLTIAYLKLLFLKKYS

[12] = test system: CYP2D6; conditions: read-out: CYP2D6 Ki; competitive inhibition type, in vitro; cited from earlier work
[13] = cited from earlier work; remark: listed apart in the source
[14] = cited from earlier work; remark: listed apart in the source
[15] = test system: CYP2D6; conditions: cited from earlier work
[16] = test system: UGT2B7; conditions: M-1 glucuronidation; cited from earlier work
[17] = test system: MDCK-II-P-gp cells; experiment: MTT cytotoxicity assay in MDCK-II-P-gp cells; type: cell-based, canine; conditions: 1 hour incubation, highest drug concentration tested (10 μM)
[18] = test system: UGT1A9; conditions: M-1 glucuronidation; cited from earlier work
[19] = test system: MDCK-II-BCRP cells; experiment: MTT cytotoxicity assay in MDCK-II-BCRP cells; type: cell-based, canine; conditions: 1 hour incubation, highest drug concentration tested (10 μM)
[20] = test system: UGT1A4; conditions: M-1 glucuronidation; cited from earlier work
[21] = test system: CYP2D6; conditions: single coadministration with sarpogrelate hydrochloride 100 mg; cited from earlier work
[22] = human, MDCK-II-P-gp cell monolayer, probe loperamide (10 µM)
[23] = multiple doses 100 mg tid for 1 day
[24] = observed, single oral 100 mg sarpogrelate hydrochloride, median (range), ref 20
[25] = single oral 100 mg sarpogrelate hydrochloride
[26] = human, MDCK-II-BCRP cell monolayer, probe prazosin (10 µM)

P-gp, sequence (P08183 whole entry): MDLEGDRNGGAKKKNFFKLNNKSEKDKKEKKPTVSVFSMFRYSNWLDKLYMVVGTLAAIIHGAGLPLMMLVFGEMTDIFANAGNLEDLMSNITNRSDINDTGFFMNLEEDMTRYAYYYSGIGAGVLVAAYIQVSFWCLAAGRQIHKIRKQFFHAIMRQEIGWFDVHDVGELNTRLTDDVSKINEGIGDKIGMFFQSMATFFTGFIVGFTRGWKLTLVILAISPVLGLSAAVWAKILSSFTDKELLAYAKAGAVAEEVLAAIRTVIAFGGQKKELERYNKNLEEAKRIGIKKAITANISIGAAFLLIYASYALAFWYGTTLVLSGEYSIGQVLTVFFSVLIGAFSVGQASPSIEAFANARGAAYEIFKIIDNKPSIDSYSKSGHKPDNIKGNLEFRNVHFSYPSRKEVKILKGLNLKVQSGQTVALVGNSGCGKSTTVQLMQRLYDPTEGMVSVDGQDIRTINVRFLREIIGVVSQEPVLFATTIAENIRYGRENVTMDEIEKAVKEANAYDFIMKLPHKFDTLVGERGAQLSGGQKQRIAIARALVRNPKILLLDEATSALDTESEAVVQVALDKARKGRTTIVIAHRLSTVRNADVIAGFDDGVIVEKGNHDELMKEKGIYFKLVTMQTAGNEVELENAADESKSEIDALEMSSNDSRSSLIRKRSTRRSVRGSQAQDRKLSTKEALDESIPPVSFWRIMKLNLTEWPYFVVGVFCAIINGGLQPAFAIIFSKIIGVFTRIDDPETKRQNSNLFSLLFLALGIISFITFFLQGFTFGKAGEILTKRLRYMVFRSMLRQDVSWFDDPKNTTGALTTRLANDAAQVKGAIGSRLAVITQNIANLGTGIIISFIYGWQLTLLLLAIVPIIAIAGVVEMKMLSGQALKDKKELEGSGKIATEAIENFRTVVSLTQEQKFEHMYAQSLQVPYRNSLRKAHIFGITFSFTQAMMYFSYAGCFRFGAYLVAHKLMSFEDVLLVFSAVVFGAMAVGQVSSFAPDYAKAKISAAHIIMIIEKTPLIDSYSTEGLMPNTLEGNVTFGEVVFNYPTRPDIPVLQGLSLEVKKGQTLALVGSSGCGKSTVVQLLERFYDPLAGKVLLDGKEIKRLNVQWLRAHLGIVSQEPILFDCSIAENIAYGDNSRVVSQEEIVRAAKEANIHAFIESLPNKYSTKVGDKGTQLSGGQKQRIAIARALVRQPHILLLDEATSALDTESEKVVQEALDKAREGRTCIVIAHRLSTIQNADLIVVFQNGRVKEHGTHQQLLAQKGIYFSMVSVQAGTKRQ

COc1cccc(CCc2ccccc2OCC(CN(C)C)OC(=O)CCC(=O)O)c1 (racemic) [Sarpogrelate, (R,S)-1-{2-[2-(3-methoxyphenyl)ethyl]-phenoxy}-3-(dimethylamino)-2-propyl hydrogen succinate hydrochloride]
biopharmaceutics classification system (BCS) class [1]: Class I
microsomal CLint at 400 nM ([2]; pH 7.4, CLint for M-1 formation (carboxylesterase-mediated CLint), 400 nM sarpogrelate, HLM 0.1 mg/mL, no cofactor): 32.6 µL/min/mg
microsomal CLint at 400 nM ([2]; pH 7.5, carboxylesterase and UDPGA-dependent CLint, 400 nM sarpogrelate in HLM with UDPGA): 50 ± 7.89 µL/min/mg
inhibition at 1 h [3, 22]: < 10%
inhibition at 1 h, 0.2 µM [3, 22]: 9.18%
inhibition at 1 h, 2 µM [3, 22]: 9.72%
inhibition at 1 h, 10 µM [3, 22]: 9.95%
Tmax ([4]; humans, 100 mg oral dose): 0.889 ± 0.651 h
observed values of AUC0–24 h (range across studies) [4, 23]: 1,291–1,773 ng h/mL
observed values of Cmax (range across studies) [4, 23]: 466.0 to 781.6 ng/mL
Tmax [4, 24]: 0.67 (0.3–1.5) ^a hours
Tmax ([4]; observed, single oral 100 mg sarpogrelate hydrochloride, median (range), ref 22): 1.00 (1.0–4.0) ^a hours
observed values of AUC (range across studies) [4, 25]: 348.3 to 621.5 ng·h/mL
observed values of Cmax (range across studies) [4, 25]: 343.0 to 635.1 ng/mL
unchanged sarpogrelate in urine or feces ([4]; up to 24 hours after a 100 mg oral dose, humans): no unchanged sarpogrelate was detected
Lag time [5]: 0 h
fa (fraction absorbed in the gastrointestinal tract) [5]: 1.0
formation of M-1 in human blood [6]: not observed
CLpo (oral systemic clearance) ([7]; Calculated from clinical data): 140 L/h
viability at 1 h, 10 µM [8]: > 97%
formation of M-1 in human intestinal microsomes [9]: not observed
viability at 1 h, 10 µM [10]: > 97%
inhibition of BCRP-mediated prazosin transport [11]: did not inhibit
inhibition at 1 h, 0.2 µM [11, 26]: 2.69%
inhibition at 1 h, 2 µM [11, 26]: 9.62%
inhibition at 1 h, 10 µM [11, 26]: 0.38%
Ki [12]: 1240 nM
Log P ([13]; PBPK input, reference cell empty, apparently ref www.Chembase.cn): 1.12
PSA ([13]; ref www.Chembase.cn): 85.3
plasma protein binding [14]: approximately 95%

CNCCCN1c2ccccc2CCc2ccccc21 [Desipramine, desipramine]
metabolized fraction by CYP2D6 [15]: 0.88

COc1cccc(CCc2ccccc2OC[C@H](O)CN(C)C)c1 (racemic) [M-1, (R,S)-1-{2-[2-(3-methoxyphenyl)ethyl]-phenoxy}-3-(dimethylamino)-2-propanol]
Additional CLint in HLM (NADPH generating system) ([2]; 400 nM M-1 in HLM with NADPH generating system): 150 μL/min/mg protein
Permeability Papp,AB of loperamide ([3]; inhibitor 0.2 µM): 0.0894±0.0188 ×10^−6 cm/s
Permeability Papp,BA of loperamide ([3]; inhibitor 0.2 µM): 1.95±0.0443 ×10^−6 cm/s
Permeability Papp,AB of loperamide ([3]; inhibitor 2 µM): 0.0822±0.0192 ×10^−6 cm/s
Permeability Papp,BA of loperamide ([3]; inhibitor 2 µM): 1.84±0.0249 ×10^−6 cm/s
Permeability Papp,AB of loperamide ([3]; inhibitor 10 µM): 0.104±0.0243 ×10^−6 cm/s
Permeability Papp,BA of loperamide ([3]; inhibitor 10 µM): 1.95±0.0403 ×10^−6 cm/s
Inhibition (%) ([3]; inhibitor 0.2 µM): 2.00%
Inhibition (%) ([3]; inhibitor 2 µM): 7.82%
Inhibition (%) ([3]; inhibitor 10 µM): 2.91%
inhibition of P-gp-mediated loperamide transport ([3]; all tested concentrations up to 10 μM): < 10%
observed values of AUC0–24 h (range across studies) [4, 23]: 246.2 to 267.2 ng·h/mL
Tmax [4, 24]: 1.0 (0.33–1.5) ^a hours
CLint by rUGT2B7 [16]: 0.32 μL/min/mg protein
observed ratio of AUC of M-1 to sarpogrelate ([7]; single oral 100 mg sarpogrelate hydrochloride, observed clinical data): 0.139
cell viability (MTT assay) [17]: > 97%
CLint by rUGT1A9 [18]: 1.30 μL/min/mg protein
cell viability (MTT assay) [19]: > 97%
Permeability Papp,AB of prazosin ([11]; inhibitor 0.2 µM): 0.891±0.0355 ×10^−6 cm/s
Permeability Papp,BA of prazosin ([11]; inhibitor 0.2 µM): 3.42±0.0237 ×10^−6 cm/s
Permeability Papp,AB of prazosin ([11]; inhibitor 2 µM): 0.813±0.0547 ×10^−6 cm/s
Permeability Papp,BA of prazosin ([11]; inhibitor 2 µM): 3.31±0.0467 ×10^−6 cm/s
Permeability Papp,AB of prazosin ([11]; inhibitor 10 µM): 0.811±0.0111 ×10^−6 cm/s
Permeability Papp,BA of prazosin ([11]; inhibitor 10 µM): 3.32±0.0139 ×10^−6 cm/s
Inhibition (%) ([11]; inhibitor 0.2 µM): 0.380%
Inhibition (%) ([11]; inhibitor 2 µM): 0.771%
Inhibition (%) ([11]; inhibitor 10 µM): 0.381%
inhibition of BCRP-mediated prazosin transport [11]: did not inhibit
CLint by rUGT1A4 [20]: 0.63 μL/min/mg protein
Ki [12]: 120 nM
fup (fraction unbound in plasma) [14]: 0.03

COc1ccc2c(c1)[C@]13CCCC[C@@H]1[C@H](C2)N(C)CC3 [Dextromethorphan, dextromethorphan]
metabolized fraction by CYP2D6 [15]: 0.96

COCCc1ccc(OCC(O)CNC(C)C)cc1 (stereo not drawn) [Metoprolol, metoprolol]
fold increase of AUCt of metoprolol (observed) [21]: 1.53 fold
fold increase of Cmax of metoprolol (observed) [21]: 1.62 fold
metabolized fraction by CYP2D6 [15]: 0.83
